Laboratory results taken from ChEMBL document CHEMBL3853270, “Influence of Birch Bark Triterpenes on Keratinocytes and Fibroblasts from Diabetic and Nondiabetic Donors” (2016).
The source made the active and inactive calls. The calls are words filed in the database; no cut-off is given here.

How the values were obtained:
Assay type in all cases: functional
[1] = tested on: Keratinocyte; assay: Effect on growth factor related gene expression in non-diabetic young human primary keratinocytes assessed as VEGFA mRNA levels at 1.96 uM after 6 hrs by qPCR analysis
Procedure, shortened: (§1)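 Primary human keratinocytes (nondiabetic young or adult, diabetic adult donors) were exposed to compound for 6 h, with 0.1% DMSO as solvent control. Total RNA came from 400 000 cells per sample and was assayed on a Fluidigm Biomark high-throughput qPCR chip. Results are fold change vs solvent control, from 2−4 independent experiments on two donors per group, with SD. Groups were compared by one-way ANOVA with Bonferroni post-test.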

[2] = tested on: Keratinocyte; assay: Effect on antioxidant related gene expression in non-diabetic young human primary keratinocytes assessed as SOD2 mRNA levels at 1.96 uM after 6 hrs by qPCR analysis
[3] = tested on: Keratinocyte; assay: Effect on pro-inflammatory related gene expression in non-diabetic adult human primary keratinocytes assessed as IL1R1 mRNA levels at 1.96 uM after 6 hrs by qPCR analysis
[4] = tested on: Keratinocyte; assay: Effect on pro-inflammatory related gene expression in non-diabetic adult human primary keratinocytes assessed as IL6 mRNA levels at 1.96 uM after 6 hrs by qPCR analysis
[5] = tested on: Keratinocyte; assay: Effect on growth factor related gene expression in non-diabetic adult human primary keratinocytes assessed as PDGFB mRNA levels at 1.96 uM after 6 hrs by qPCR analysis; procedure, shortened: as §1
[6] = tested on: Keratinocyte; assay: Effect on pro-inflammatory related gene expression in diabetic adult human primary keratinocytes assessed as IL1R1 mRNA levels at 1.96 uM after 6 hrs by qPCR analysis
[7] = tested on: Keratinocyte; assay: Effect on pro-inflammatory related gene expression in non-diabetic young human primary keratinocytes assessed as TNF mRNA levels at 9.81 uM after 6 hrs by qPCR analysis
[8] = tested on: Keratinocyte; assay: Effect on growth factor related gene expression in non-diabetic young human primary keratinocytes assessed as PDGFB mRNA levels at 9.81 uM after 6 hrs by qPCR analysis; procedure, shortened: as §1
[9] = tested on: Keratinocyte; assay: Effect on growth factor related gene expression in non-diabetic young human primary keratinocytes assessed as VEGFA mRNA levels at 9.81 uM after 6 hrs by qPCR analysis; procedure, shortened: as §1
[10] = tested on: Keratinocyte; assay: Effect on growth factor related gene expression in non-diabetic adult human primary keratinocytes assessed as PDGFB mRNA levels at 9.81 uM after 6 hrs by qPCR analysis; procedure, shortened: as §1
[11] = tested on: Keratinocyte; assay: Effect on MMP1 mRNA expression levels in non-diabetic adult human primary keratinocytes at 9.81 uM after 6 hrs by qPCR analysis
Procedure, shortened: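 Primary keratinocytes from nondiabetic young and adult and diabetic adult donors; 400 000 cells per sample, 6 h exposure at 1.96 or 9.81 μM. RNA extracted and read on a high-throughput qPCR chip. Results are fold change versus 0.1% DMSO solvent control from 5−7 independent experiments over two donors per group, SD, one-way ANOVA with Bonferroni post-test.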

[12] = tested on: Keratinocyte; assay: Effect on pro-inflammatory related gene expression in diabetic adult human primary keratinocytes assessed as PTGS2 mRNA levels at 9.81 uM after 6 hrs by qPCR analysis
[13] = tested on: Fibroblast; assay: Effect on chemokines related gene expression in non-diabetic young human primary fibroblasts assessed as IL8 mRNA levels at 1.96 uM after 6 hrs by qPCR analysis
Procedure, shortened: (§2)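 Primary human dermal fibroblasts (young or adult nondiabetic, adult diabetic donor) were treated for 6 h against a 0.1% DMSO solvent control. RNA from 320 000 cells per sample was measured by Fluidigm Biomark high-throughput qPCR. Values are fold change relative to solvent control, from four independent experiments, with SD. One-way ANOVA with Bonferroni post-test was applied.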

[14] = tested on: Fibroblast; assay: Effect on antiinflammatory related gene expression in non-diabetic young human primary fibroblasts assessed as NFKBIA mRNA levels at 1.96 uM after 6 hrs by qPCR analysis
Procedure, shortened: (§3)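 Primary dermal fibroblasts from one nondiabetic young, one nondiabetic adult and one diabetic adult donor; 320 000 cells per sample, 6 h at 1.96 or 9.81 μM. RNA measured on a high-throughput qPCR chip. Fold change versus 0.1% DMSO control, four independent experiments, SD, one-way ANOVA with Bonferroni post-test.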

[15] = tested on: Fibroblast; assay: Effect on antiinflammatory related gene expression in diabetic adult human primary fibroblasts assessed as SOCS3 mRNA levels at 1.96 uM after 6 hrs by qPCR analysis; procedure, shortened: as §3
[16] = tested on: Fibroblast; assay: Effect on pro-inflammatory related gene expression in non-diabetic adult human primary fibroblasts assessed as IL6 mRNA levels at 1.96 uM after 6 hrs by qPCR analysis
[17] = tested on: Fibroblast; assay: Effect on antiinflammatory related gene expression in non-diabetic adult human primary fibroblasts assessed as NFKBIA mRNA levels at 1.96 uM after 6 hrs by qPCR analysis; procedure, shortened: as §3
[18] = tested on: Fibroblast; assay: Effect on growth factor related gene expression in non-diabetic adult human primary fibroblasts assessed as GDF15 mRNA levels at 1.96 uM after 6 hrs by qPCR analysis; procedure, shortened: as §2
[19] = tested on: Fibroblast; assay: Effect on pro-inflammatory related gene expression in diabetic adult human primary fibroblasts assessed as PTGS2 mRNA levels at 1.96 uM after 6 hrs by qPCR analysis
[20] = tested on: Fibroblast; assay: Effect on pro-inflammatory related gene expression in diabetic adult human primary fibroblasts assessed as IL6 mRNA levels at 1.96 uM after 6 hrs by qPCR analysis; procedure, shortened: as §2
[21] = tested on: Fibroblast; assay: Effect on chemokines related gene expression in diabetic adult human primary fibroblasts assessed as WDR26 mRNA levels at 1.96 uM after 6 hrs by qPCR analysis
[22] = tested on: Fibroblast; assay: Effect on chemokines related gene expression in diabetic adult human primary fibroblasts assessed as CCL2 mRNA levels at 9.81 uM after 6 hrs by qPCR analysis
[23] = tested on: Fibroblast; assay: Effect on antioxidant related gene expression in non-diabetic adult human primary fibroblasts assessed as SOD2 mRNA levels at 9.81 uM after 6 hrs by qPCR analysis
[24] = tested on: Fibroblast; assay: Effect on growth factor related gene expression in non-diabetic adult human primary fibroblasts assessed as GDF15 mRNA levels at 9.81 uM after 6 hrs by qPCR analysis; procedure, shortened: as §2
[25] = tested on: Fibroblast; assay: Effect on antiinflammatory related gene expression in diabetic adult human primary fibroblasts assessed as NFKBIA mRNA levels at 9.81 uM after 6 hrs by qPCR analysis; procedure, shortened: as §3
[26] = tested on: Fibroblast; assay: Effect on antioxidant related gene expression in non-diabetic young human primary fibroblasts assessed as NFE2L2 mRNA levels at 9.81 uM after 6 hrs by qPCR analysis
[27] = Effect on wound healing activity in non-diabetic adult human primary keratinocytes assessed as upregulation of IL8 protein levels at 1.96 uM after 24 hrs by bead-based suspension array analysis; details: Keratinocyte
[28] = Effect on wound healing activity in diabetic adult human primary fibroblasts assessed as upregulation of soluble TNFR1 protein levels at 1.96 uM after 24 hrs by bead-based suspension array analysis; details: Fibroblast
[29] = tested on: Fibroblast; assay: Effect on actin cytoskeleton in human diabetic primary fibroblasts assessed as formation of thin elongated cellular body at 10 nM after 2 hrs by rhodamine phalloidin-staining based fluorescence microscopic analysis
Procedure, shortened: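 Subconfluent cells on glass coverslips, collagen type I coated for fibroblasts; keratinocytes starved 2 days before stimulation. Exposure 2 h, then rhodamine-phalloidin staining (1:25 in PBS) and fluorescence microscopy. Controls were DMSO as solvent and PDGF (fibroblasts) or CNF1 (keratinocytes). Where used, p38-MAPK inhibitor LN 950 (100 nM) was added 30 min beforehand.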

SMILES: C=C(C)[C@@H]1CC[C@]2(CO)CC[C@]3(C)[C@H](CC[C@@H]4[C@@]5(C)CC[C@H](O)C(C)(C)[C@@H]5CC[C@]43C)[C@@H]12 [BETULIN]
- fold change (FC) [1]: 1.3
- fold change (FC) [2]: 1.3
- fold change (FC) [3]: 0.7
- fold change (FC) [4]: 16.2
- fold change (FC) [5]: 0.8
- fold change (FC) [6]: 0.8
- fold change (FC) [7]: 6
- fold change (FC) [8]: 1.1
- fold change (FC) [9]: 1.4
- fold change (FC) [10]: 0.9
- fold change (FC) [11]: 1
- fold change (FC) [12]: 2.2
- fold change (FC) [13]: 23.5
- fold change (FC) [14]: 2.9
- fold change (FC) [15]: 2
- fold change (FC) [16]: 278
- fold change (FC) [17]: 7.5
- fold change (FC) [18]: 2.1
- fold change (FC) [19]: 4.1
- fold change (FC) [20]: 14.9
- fold change (FC) [21]: 1.2
- fold change (FC) [22]: 1.7
- fold change (FC) [23]: 18
- fold change (FC) [24]: 3.2
- fold change (FC) [25]: 1.4
- fold change (FC) [26]: 1.4
- Activity [27]: Active
- Activity [28]: Active
- Activity [29]: Active
